Results reported in ChEMBL document CHEMBL2346610, “N-Alkyldeoxynojirimycin derivatives with novel terminal tertiary amide substitution for treatment of bovine viral diarrhea virus (BVDV), Dengue, and Tacaribe virus infections” (Bioorg Med Chem Lett, 2013).
Activity calls are given as the source filed them. No cut-off for these calls is given here.

Assays:
[1] = tested on: Bovine viral diarrhea virus 1; experiment: Antiviral activity against BVDV infected in MDBK cells assessed as reduction of viral yield; format: functional, organism-based; conditions: Bovine viral diarrhea virus isolates and strains
Method in brief: (§1)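 Assays were run in MDBK cells. BVDV antiviral activity was measured by virus yield reduction and reported as EC50. Cytotoxicity was measured by MTT assay and reported as CC50.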

[2] = Cytotoxicity against human Huh7.5 cells by MTT assay; format: cell-based, Huh-7
Dengue virus = experiment: Antiviral activity against Dengue virus infected in BHK cells; format: functional, organism-based
[3] = Cytotoxicity against BHK cells by MTT assay; format: cell-based, Mesocricetus auratus; conditions: hamster
[4] = tested on: Bovine viral diarrhea virus 1; experiment: Reduction of BVDV E2 protein mobility rate infected in MDBK cells at EC50 after 22 hrs by Western blot analysis; format: functional, organism-based
Method in brief: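 MDBK cells were infected with BVDV at MOI 1 for 1 h, then mock-treated or compound-treated. Cells were harvested 22 h post-infection. Lysates were run on electrophoresis and Western blotted, detecting BVDV E2 glycoprotein and β-actin loading control simultaneously.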

Tacaribe virus = experiment: Antiviral activity against Tacaribe virus infected in human Huh7.5 cells; format: functional, organism-based; conditions: Mammarenavirus tacaribeense, Huh-7
[5] = Cytotoxicity against MDBK cells by MTT assay; format: cell-based, Bos taurus; conditions: cattle; method in brief: as §1

Row | SMILES | EC50 [1] [µM] | CC50 [2] [µM] | EC50 (Dengue virus) [µM] | CC50 [3] [µM] | Activity [4] | EC50 (Tacaribe virus) [µM] | CC50 [5] [µM]
1 | CC(C)(C)C(=O)N(CCCCCCN1C[C@H](O)[C@@H](O)[C@H](O)[C@H]1CO)c1ccc(F)cc1F | 0.25 | > 500 | 2.2 | > 500 | Active | 2.5 | > 500
2 | CC1CCCCC1NCCCCCCN1C[C@H](O)[C@@H](O)[C@H](O)[C@H]1CO (stereo partly specified) | > 100 | – | – | – | inactive | – | > 500
3 | OC[C@@H]1[C@@H](O)[C@H](O)[C@@H](O)CN1CCCCCCN(C1CCCCC1)C1CCCCC1 | 6.3 | – | – | – | Active | – | > 500
4 | CC(C)(C)C(=O)N(CCCCCCN1C[C@H](O)[C@@H](O)[C@H](O)[C@H]1CO)C1CCCCC1 | 0.2 | 500 | 0.28 | > 500 | Active | 0.2 | > 500
5 | CC(C)(C)C(=O)N(CCCCCCN1C[C@H](O)[C@@H](O)[C@H](O)[C@H]1CO)C12CC3CC(CC(C3)C1)C2 | 0.21 | 170 | 1.38 | > 500 | – | 0.21 | 420
6 | CC(C)(C)C(=O)N(CCCCCCN1C[C@H](O)[C@@H](O)[C@H](O)[C@H]1CO)C1CCC1 | 0.8 | – | 1.9 | > 500 | – | – | > 500
7 | CC(C)(C)C(=O)N(CCCCCCN1C[C@H](O)[C@@H](O)[C@H](O)[C@H]1CO)c1cc(F)ccc1F | 0.4 | > 500 | 5.4 | > 500 | – | 0.62 | > 500
8 | CC(C)(C)C(=O)N(CCCCCCN1C[C@H](O)[C@@H](O)[C@H](O)[C@H]1CO)C1CCCC1 | 0.85 | > 500 | 2 | > 500 | – | 4 | > 500
9 | CC(C)(C)CC(=O)N(CCCCCCN1C[C@H](O)[C@@H](O)[C@H](O)[C@H]1CO)C1CCCCC1 | 0.18 | > 500 | 1.5 | > 500 | Active | 0.4 | > 500
10 | CC(C)(C)OC(=O)NCCCCCCN1C[C@H](O)[C@@H](O)[C@H](O)[C@H]1CO | 2.5 | – | – | – | Active | – | > 500
11 | CC(=O)N(CCCCCCN1C[C@H](O)[C@@H](O)[C@H](O)[C@H]1CO)C1CCCCC1 | 0.28 | > 500 | 14 | > 500 | – | 1 | > 500
12 | CC(=O)N(CCCCCCN1C[C@H](O)[C@@H](O)[C@H](O)[C@H]1CO)c1cc(F)ccc1F | 5 | – | – | – | – | – | > 500
13 | C[C@H]1CCCC[C@@H]1OCCCCCCN1C[C@H](O)[C@@H](O)[C@H](O)[C@H]1CO | 3.3 | – | – | – | – | – | –
14 | CC(C)(C)C(=O)N(CCCCCCN1C[C@H](O)[C@@H](O)[C@H](O)[C@H]1CO)C1C2CC3CC(C2)CC1C3 (stereo partly specified) | 0.31 | 125 | 0.125 | 192 | – | 0.5 | 180
15 | CC1CCCCC1N(CCCCCCN1C[C@H](O)[C@@H](O)[C@H](O)[C@H]1CO)C(=O)C(C)(C)C (stereo partly specified) | 0.22 | 310 | 0.32 | > 500 | Active | 0.2 | > 500
16 | CC1CCCCC1N(CCCCCCN1C[C@H](O)[C@@H](O)[C@H](O)[C@H]1CO)C(=O)OC(C)(C)C (stereo partly specified) | 0.4 | 240 | 0.3 | 230 | Active | 0.3 | 250
17 | CC(C)(C)C(=O)N(CCCCCCN1C[C@H](O)[C@@H](O)[C@H](O)[C@H]1CO)C1CCCCCC1 | 0.4 | > 500 | 0.8 | > 500 | – | 1 | > 500
18 | CC(C)(C)C(=O)N(CCCCCCN1C[C@H](O)[C@@H](O)[C@H](O)[C@H]1CO)C1CCCCCCC1 | 0.24 | 150 | 0.8 | 208 | – | 0.29 | 270
19 | CC(C)(C)C(=O)N(CCCCCCN1C[C@H](O)[C@@H](O)[C@H](O)[C@H]1CO)C1CC1 | 3.75 | – | 8.8 | > 500 | Active | – | > 500
20 | CC(=O)N(CCCCCCN1C[C@H](O)[C@@H](O)[C@H](O)[C@H]1CO)c1ccc(F)cc1F | 6 | – | – | – | Active | – | > 500
